According to ChEMBL document CHEMBL3232893, “Design of antiviral stapled peptides containing a biphenyl cross-linker” (Bioorg Med Chem Lett, 2014):
Bridge positions count the residues as written; N and C are the ends. Square brackets hold non-standard residues; d marks the D form. Peptide text beside a SMILES is read from it. R8 = C=CCCCCCC[C@@](C)(N)C(=O)O; S5 = C=CCCC[C@](C)(N)C(=O)O

Tests used:
[1] = system: Human immunodeficiency virus 1; test: Antiviral activity against HIV-1 3B infected in human MT-2 cells assessed as reduction in p24 antigen level incubated for overnight measured on fourth day post infection by multi-cycle infection assay based sandwich ELISA; assay type: functional, organism-based; settings: Human immunodeficiency virus 1, 3B, MT2
Procedure, shortened: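 Multi-cycle infection in MT-2 cells; read-out is reduction of p24 levels. IC50 derived from dose-response.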

[2] = system: Human immunodeficiency virus 1; test: Antiviral activity against HIV-1 NL4-3-HXB2 pseudovirus co-transfected with luciferase gene infected in human TZM-bl cells assessed as reduction of luciferase production after 3 days by single-cycle neutralization assay; assay type: functional, organism-based; settings: Human immunodeficiency virus 1, NL4-3-HXB2, TZM-bl, 72 h
Procedure, shortened: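 Single-cycle neutralization in TZM-bl cells; read-out is reduction of luciferase production. IC50 derived from dose-response.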

[3] = Cytotoxicity against human MT2 cells after 4 days by XTT assay; assay type: cell-based
[4] = Cytotoxicity against human TZM-bl cells after 3 days by XTT assay; assay type: cell-based
[5] = Binding affinity to HIV-1 capsid protein C-terminal domain M184A/W185A mutant at 15 uM by isothermal titration calorimetric analysis; parameters: species or system Human immunodeficiency virus 1
Procedure, shortened: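 ITC: 350 μM CTD M184A/W185A mutant titrated in 10 μL aliquots into 15 μM peptide in the cell. The integrated binding isotherm was fitted to a single-site binding equation to give Kd.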

[6] = Binding affinity to HIV-1 C-terminal domain of capsid protein p24; parameters: species or system Human immunodeficiency virus 1

Structure (SMILES)	IC50 [1]	IC50 [2]	CC50 at 96 h [3]	CC50 at 72 h [4]	Kd [5]	Kd [6]
CC[C@H](C)[C@H](NC(C)=O)C(=O)N[C@@H](CO)C(=O)N[C@@H](Cc1ccccc1)C(=O)N[C@@H]1CSCc2ccc(cc2)-c2ccc(cc2)CSC[C@@H](C(=O)N[C@@H](CCC(=O)O)C(=O)N[C@@H](CO)C(=O)NCC(=O)N[C@@H](CO)C(N)=O)NC(=O)[C@H](Cc2ccc(O)cc2)NC(=O)[C@H](Cc2ccc(O)cc2)NC(=O)[C@H](CC(=O)O)NC(=O)[C@H](C)NC(=O)[C@H](CC(C)C)NC(=O)[C@H](CCC(=O)O)NC1=O	4.1 µM	1400 nM	26 µM	> 52 µM		
CC[C@H](C)[C@H](N)C(=O)N[C@H](C(=O)N[C@@H](Cc1ccccc1)C(=O)N[C@@H](CCC(=O)O)C(=O)N[C@@H](CC(=O)O)C(=O)N[C@@H](CC(C)C)C(=O)N[C@@H](CC(C)C)C(=O)N[C@@H](CC(=O)O)C(=O)N[C@@H](Cc1ccc(O)cc1)C(=O)N[C@@H](Cc1ccc(O)cc1)C(=O)NCC(=O)N1CCC[C@H]1C(=O)O)[C@@H](C)O (H-ITFEDLLDYYGP-OH)	> 135 µM	> 135000 nM	> 135 µM	> 135 µM	8.3 µM	15 µM
CC[C@H](C)[C@H](N)C(=O)N[C@@H](CO)C(=O)N[C@@H](Cc1ccccc1)C(=O)N[C@]1(C)CCCCCC/C=C\CCC[C@@](C)(C(=O)N[C@@H](CCC(=O)O)C(=O)N[C@@H](CO)C(=O)NCC(=O)N[C@@H](CO)C(=O)O)NC(=O)[C@H](Cc2ccc(O)cc2)NC(=O)[C@H](Cc2ccc(O)cc2)NC(=O)[C@H](CC(=O)O)NC(=O)[C@H](CC(C)C)NC(=O)[C@H](CC(C)C)NC(=O)[C@H](CCC(=O)O)NC1=O (H-ISF[R8]ELLDYY[S5]ESGS-OH; staple (Z) 4-11)	1.5 µM	2000 nM	> 189 µM	> 189 µM		
CC[C@H](C)[C@H](NC(C)=O)C(=O)N[C@@H](CO)C(=O)N[C@@H](Cc1ccccc1)C(=O)N[C@@H]1CSCc2ccc(cc2)-c2ccc(cc2)CSC[C@@H](C(=O)N[C@@H](CCC(=O)O)C(=O)N[C@@H](CO)C(=O)NCC(=O)N[C@@H](CO)C(N)=O)NC(=O)[C@H](Cc2ccc(O)cc2)NC(=O)[C@H](Cc2ccc(O)cc2)NC(=O)[C@H](CC(=O)O)NC(=O)[C@H](CC(C)C)NC(=O)[C@H](CC(C)C)NC(=O)[C@H](CCC(N)=O)NC1=O	5.5 µM	3100 nM	> 103 µM	> 103 µM		
